In ChEMBL document CHEMBL4368871, “Flush with a flash: natural three-component antimicrobial combinations based on S-nitrosothiols, controlled superoxide formation and "domino" reactions leading to peroxynitrite” (Medchemcomm, 2018):
Each block holds one compound with its values, some of them ahead of it. The source made the active and inactive calls. The calls are words filed in the database; no cut-off is given here.

Assays:
Steinernema feltiae [1] = assay: Nematocidal activity against Steinernema feltiae assessed as nematode viability at 250 to 1000 uM measured up to 24 hrs in presence of xanthine oxidase; type: functional
Steinernema feltiae [2] = assay: Nematocidal activity against Steinernema feltiae at 250 to 1000 uM measured under dark condition up to 24 hrs; type: functional, organism-based
Summary of the method: (§1)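 S. feltiae nematodes were exposed to riboflavin (500 or 1000 μM) with the S-nitrosothiol, incubated 24 h at 37 °C without light. Controls were medium plus nematodes (negative), penicillin/streptomycin/amphotericin B (positive), and 1000 μM riboflavin or RSNO alone. Triplicates on three occasions (n = 9).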

Steinernema feltiae [3] = assay: Nematocidal activity against Steinernema feltiae assessed as nematode viability at 250 to 1000 uM measured up to 24 hrs in presence of xanthine/xanthine oxidase; type: functional
[4] = Induction of peroxynitrite anion generation assessed as peroxynitrite anion level in presence of riboflavin by DHR-123 indicator based spectrofluorometric method; type: functional
Summary of the method: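 Peroxynitrite was generated by the S-nitrosothiol with riboflavin (250, 500, 1000 μM) illuminated by a standard lamp (0.6 Lumen, 310 K), followed over 2–24 h. It was detected by oxidation of dihydrorhodamine 123 to fluorescent rhodamine 123, with excitation at 485 nm and emission at 530 nm.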

[5] = Induction of peroxynitrite anion generation assessed as peroxynitrite anion level in presence of xanthine/xanthine oxidase by DHR-123 indicator based spectrofluorometric method; type: functional
Summary of the method: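 Peroxynitrite was generated by the S-nitrosothiol with xanthine (400 μM) and xanthine oxidase (50 mU mL–1), the reaction being started by adding substrate or enzyme. It was quantified spectrofluorometrically by dihydrorhodamine 123 oxidation to rhodamine 123, with excitation at 485 nm and emission at 530 nm.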

Candida tropicalis = assay: Antimicrobial activity against Candida tropicalis assessed as reduction in microbial growth at 250 to 1000 uM measured up to 24 hrs in presence of xanthine/xanthine oxidase; type: functional, organism-based
Summary of the method: (§2)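 Xanthine (400 μM) and xanthine oxidase (50 mU mL–1) were combined with the S-nitrosothiol at 250, 500 and 1000 μM. Growth was read as optical density at 570 nm at 0 h and after 24 h at 37 °C. Controls were medium plus organism (negative) and penicillin/streptomycin/amphotericin B (positive). Runs were in triplicate on three occasions (n = 9), analysed by one-way ANOVA.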

Saccharomyces cerevisiae = assay: Antimicrobial activity against Saccharomyces cerevisiae assessed as microbial growth at 250 to 1000 uM measured up to 24 hrs in presence of xanthine/xanthine oxidase; type: functional; summary of the method: as §2
Steinernema feltiae [6] = assay: Nematocidal activity against Steinernema feltiae at 250 to 1000 uM in presence of riboflavin measured under dark condition up to 24 hrs; type: functional, organism-based; summary of the method: as §1
Escherichia coli [7] = assay: Antimicrobial activity against Escherichia coli assessed as microbial growth at 250 to 1000 uM measured up to 24 hrs in presence of riboflavin under day light exposure relative to control; type: functional
Summary of the method: (§3)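 E. coli was exposed to riboflavin (250, 500, 1000 μM) plus the S-nitrosothiol at 250, 500 or 1000 μM. Incubation was 24 h at 37 °C under a daylight LED (0.6 Lumen). Growth was read as OD at 570 nm at 0 h and 24 h. Controls were medium plus organism, antibiotic/antifungal mix, and riboflavin or RSNO alone. Triplicates on three occasions (n = 9), one-way ANOVA.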

Bacillus cereus = assay: Antimicrobial activity against Bacillus cereus assessed as microbial growth at 250 to 1000 uM measured up to 24 hrs in presence of xanthine/xanthine oxidase; type: functional; summary of the method: as §2
Escherichia coli [8] = assay: Antimicrobial activity against Escherichia coli assessed as reduction in microbial growth measured up to 24 hrs in presence of riboflavin under day light exposure; type: functional, organism-based; summary of the method: as §3
Escherichia coli [9] = assay: Dark toxicity against Escherichia coli at 250 to 1000 uM measured under dark condition up to 24 hrs; type: organism-based; conditions: in vivo
Summary of the method: (§4)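 E. coli was treated with the riboflavin (250, 500, 1000 μM) plus RSNO (250–1000 μM) system and incubated 24 h at 37 °C in the dark. Growth was read as OD at 570 nm at 0 and 24 h. Medium-only and antibiotic-mix controls were included, plus riboflavin and RSNO dilution controls. Triplicates on three occasions (n = 9).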

Escherichia coli [10] = assay: Dark toxicity against Escherichia coli at 250 to 1000 uM in presence of riboflavin measured up to 24 hrs; type: organism-based; conditions: in vivo; summary of the method: as §4

- Activity [5]: 17.1 µM
SMILES: N[C@@H](CCC(=O)N[C@@H](CSN=O)C(=O)NCC(=O)O)C(=O)O [S-NITROSOGLUTATHIONE]
- Activity (Steinernema feltiae [1]): 50%
- Activity (Steinernema feltiae [2]): inactive
- Activity (Steinernema feltiae [3]): <10%
- Activity [4]: 18.9 µM
- Activity (Candida tropicalis): inactive
- Activity (Saccharomyces cerevisiae): 9%
- Activity (Steinernema feltiae [6]): inactive
- Activity (Escherichia coli [7]): 20%
- Activity (Bacillus cereus): 6%
- Activity (Escherichia coli [8]): Dose-dependent effect
- Activity (Escherichia coli [9]): Non-Toxic
- Activity (Escherichia coli [10]): Non-Toxic

- Activity [5]: 15.4 µM
SMILES: CC(=O)N[C@@H](C(=O)O)C(C)(C)SN=O
- Activity (Steinernema feltiae [1]): 50%
- Activity (Steinernema feltiae [3]): <10%
- Activity [4]: 20.4 µM
- Activity (Candida tropicalis): inactive
- Activity (Saccharomyces cerevisiae): Active
- Activity (Bacillus cereus): Active
- Activity (Escherichia coli [8]): Dose-dependent effect
